Apaf-1 inh = human Apaf-1 inhibition | AID 489030 | 330,000 compounds, 0.71% hits | reconstituted apoptosome caspase-3 activity, DEVD-Rh110 fluorescence | inhibition, % at 20 µM; active = inhibition of at least 40% at 20 µM;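 also: plate controls were DMSO wells for no effect and DEVD-CHO caspase inhibitor wells for full effect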
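detection = Rh110 fluorescence intensity | test system = biochemical Apaf-1 apoptosome reconstitution | also added = cytochrome c and DEVD-Rh110 substrate | schedule = 30 min plus 50 min, RT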
MEKK2mut PB1 HTS = signal of MEK5 binding to mutant human MEKK2 PB1 domain | percent response, % at 10 µM | bead flow cytometry, Alexa488-MEK5 binding to MEKK2 mutant | AID 1530 | 290,000 compounds, 0.35% hits; in the data active = percent response above about 24%, passing the limit was not always enough
MEKK3 PB1 HTS = modulators (inhibitors or enhancers) of MEK5 binding to human MEKK3 PB1 domain; binding response (% of control), % at 10 µM; AID 1529; bead-based flow cytometry, Alexa488-MEK5 binding to MEKK3; actives lie on both sides; 0 = blocked by unlabeled MEK5, 100 = vehicle; Q99759; 290,000 compounds, 1.4% hits;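 active = binding response more than 3 SD above or below the average of its plate-row segment, actives on both sides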;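 also: Alexa488 bead fluorescence after subtracting the streptavidin-only scavenger bead signal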
UBC13 polyUb = blocks human UBC13 polyubiquitin chain formation. P61088. TR-FRET. inhibition, % at 20 µM. 330,000 compounds, 0.47% hits. AID 485273; in the data active = inhibition above about 45%, passing the limit was not always enough
Target sequence (P61088 whole entry, looked up): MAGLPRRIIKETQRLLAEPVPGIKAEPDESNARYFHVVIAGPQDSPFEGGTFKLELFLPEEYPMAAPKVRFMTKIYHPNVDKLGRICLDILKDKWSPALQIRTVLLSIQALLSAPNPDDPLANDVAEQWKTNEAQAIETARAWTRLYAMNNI
MEKK2 WT-MEK5 = raises or lowers MEK5 binding to wildtype human MEKK2 PB1 domain | bead flow cytometry, Alexa488-MEK5 binding to MEKK2 WT; actives lie on both sides | binding response (% of control), % at 10 µM | 290,000 compounds, 1.1% hits | AID 1531; in the data active = binding response below about 67% or above about 130%
MEKK2wt confirm = raises or lowers MEK5 binding to wildtype human MEKK2, retest; shares compounds with MEKK3 PB1 HTS; bead flow cytometry, Alexa488-MEK5 binding to MEKK2 WT; actives lie on both sides; binding response (% of control), % at 10 µM; 5,900 compounds, 2.4% hits; in the data active = binding response below about 16% or above about 210%; inactive = in between
MEKK2mut confirm = signal of MEK5 binding to mutant human MEKK2, retest | percent response, % at 10 µM | bead flow cytometry, Alexa488-MEK5 binding to MEKK2 mutant | 5,900 compounds, 2% hits | shares compounds with MEKK3 PB1 HTS | AID 1893; in the data active = percent response mostly above about 71%, no sharp cut-off; inactive = mostly below about 38%;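 also: higher means compound restores mutant binding toward wildtype level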
MEKK3-MEK5 inh = confirmation of inhibitors of MEK5 binding to human MEKK3. binding response (% of control), % at 10 µM. shares compounds with MEKK3 PB1 HTS. bead flow cytometry, Alexa488-MEK5 binding to MEKK3; hits give low values. 5,900 compounds, 1.8% hits;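 active = binding response below 72% of control, or above a set upper limit, though filed actives all read lower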;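 also: 100% = DMSO only wells and 0% = binding blocked by excess unlabeled MEK5; lower values mean stronger disruption of MEK5 binding to MEKK3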
* = called active by the depositor; [ ] = remark or other dose. Shown are actives, neighbours in structure and some others; about 2.9% of the full set was active somewhere.

`CCc1ccc(CNC(=O)c2ccc3nc(C4CCCCC4)oc3c2)nc1` gave Apaf-1 inh 14.6, MEKK2mut PB1 HTS 8.0, MEKK3 PB1 HTS 108.0, UBC13 polyUb -3.7 and MEKK2 WT-MEK5 113.0.
`COc1cc(CCC(=O)OCC(=O)Nc2ncc(Cl)cc2Cl)cc(OC)c1OC` gave Apaf-1 inh 0.2, MEKK2mut PB1 HTS 14.0, MEKK3 PB1 HTS 98.0, UBC13 polyUb 1.2 and MEKK2 WT-MEK5 93.0.
COc1cccc(NC(=O)CN(c2cccc(C(F)(F)F)c2)S(C)(=O)=O)c1 was read as Apaf-1 inh 10.9, MEKK2mut PB1 HTS -4.0, MEKK3 PB1 HTS 80.0*[inhibitor], UBC13 polyUb 4.7, MEKK2 WT-MEK5 81.0, MEKK2wt confirm 101.0, MEKK2mut confirm 2.0 and MEKK3-MEK5 inh 100.0.
For CCCc1nc2ccccc2c(=O)n1CCc1ccccc1 the results were Apaf-1 inh 3.2, MEKK2mut PB1 HTS 3.0, MEKK3 PB1 HTS 102.0, UBC13 polyUb 0.0 and MEKK2 WT-MEK5 105.0.
`CC(=O)C1=C(O)C(=O)N(Cc2ccco2)C1c1cccc(F)c1` (stereo not given) gave Apaf-1 inh 11.5, MEKK2mut PB1 HTS 0.0, MEKK3 PB1 HTS 129.0*, UBC13 polyUb -14.9, MEKK2 WT-MEK5 113.0, MEKK2wt confirm 97.0, MEKK2mut confirm -7.0 and MEKK3-MEK5 inh 96.0.
`O=C(c1ccoc1)N1CCC2(CC1)Oc1ccc(Cl)cc1C(=O)C21CC(c2cccnc2)=NO1` (stereo not given) gave Apaf-1 inh 21.9, MEKK2mut PB1 HTS 3.0, MEKK3 PB1 HTS 103.0, UBC13 polyUb -4.4 and MEKK2 WT-MEK5 100.0.
CCC1CCCCN1S(=O)(=O)c1ccc(NC(=O)C2CCCO2)cc1 (stereo not given) was read as Apaf-1 inh 6.4, MEKK2mut PB1 HTS 0.0, MEKK3 PB1 HTS 105.0, UBC13 polyUb 0.5 and MEKK2 WT-MEK5 105.0.
`CNCCOCC(O)CSc1ccccc1` (stereo not given) gave Apaf-1 inh -10.5, MEKK2mut PB1 HTS -8.0, MEKK3 PB1 HTS 97.0, UBC13 polyUb 1.7 and MEKK2 WT-MEK5 96.0.
Screening O=C(O)c1ccc2nc(CO)[nH]c2c1 returned Apaf-1 inh 10.7, MEKK2mut PB1 HTS -16.0, MEKK3 PB1 HTS 2.0*[inhibitor], UBC13 polyUb -3.4, MEKK2 WT-MEK5 2.0*[inhibitor], MEKK2wt confirm 107.0, MEKK2mut confirm 0.0 and MEKK3-MEK5 inh 102.0.
Cc1cc(OC(=O)c2c(F)cc(F)cc2F)nc(C)n1 was read as Apaf-1 inh -8.6, MEKK2mut PB1 HTS 5.0, MEKK3 PB1 HTS 149.0*, UBC13 polyUb -2.1, MEKK2 WT-MEK5 123.0, MEKK2wt confirm 93.0, MEKK2mut confirm -3.0 and MEKK3-MEK5 inh 93.0.
`Cc1c(C(=O)N2CCCCC2)c(S(=O)(=O)N(C)Cc2ccco2)c(C)n1C` gave Apaf-1 inh -5.7, MEKK2mut PB1 HTS 3.0, MEKK3 PB1 HTS 102.0, UBC13 polyUb 5.5 and MEKK2 WT-MEK5 102.0.
CCCCn1c(N)c(N(CCOC)C(=O)CCCc2cccs2)c(=O)[nH]c1=O was read as Apaf-1 inh -0.7 and UBC13 polyUb -1.6.
Screening Cc1cccc(NC(=O)CNC(=O)CN2C(=O)NC3(CCCCC3C)C2=O)c1C (stereo not given) returned Apaf-1 inh 0.1 and UBC13 polyUb 4.0.
For C(=C\c1ccccc1)/CN1CCN(C(c2ccccc2)c2ccccc2)CC1 the results were Apaf-1 inh 21.3, MEKK2mut PB1 HTS 14.0, MEKK3 PB1 HTS 109.0, UBC13 polyUb 24.1, MEKK2 WT-MEK5 165.0*, MEKK2wt confirm 162.0, MEKK2mut confirm 24.0 and MEKK3-MEK5 inh 103.0.
CS(=O)(=O)Nc1ccc(C2=NN(S(C)(=O)=O)C(c3ccc4c(c3)OCO4)C2)cc1 (stereo not given) was read as Apaf-1 inh -4.2, MEKK3 PB1 HTS 6.0*[inhibitor], UBC13 polyUb -38.9, MEKK2wt confirm 70.0, MEKK2mut confirm -7.0 and MEKK3-MEK5 inh 72.0.
For CN1CCN(c2ccc(-c3cccc(NC(=O)COc4ccc(Cl)cc4Cl)c3)nn2)CC1 the results were Apaf-1 inh 34.3 and UBC13 polyUb 30.8.
`c1ccc2c(c1)cnc1ccccc12` gave Apaf-1 inh -16.0, MEKK2mut PB1 HTS -13.0, MEKK3 PB1 HTS 37.0*[inhibitor], UBC13 polyUb -4.3, MEKK2 WT-MEK5 33.0*[inhibitor], MEKK2wt confirm 104.0, MEKK2mut confirm 3.0 and MEKK3-MEK5 inh 107.0.
Screening CC1=C(C(=O)Nc2ccccc2)C(c2ccc(Cl)cc2)n2c(s/c(=C/c3cccc(OCC(=O)O)c3)c2=O)=N1 (stereo not given) returned Apaf-1 inh 13.3, MEKK2mut PB1 HTS -28.0, MEKK3 PB1 HTS 89.0, UBC13 polyUb -25.2, MEKK2 WT-MEK5 40.0*[inhibitor], MEKK2wt confirm 99.0, MEKK2mut confirm -6.0 and MEKK3-MEK5 inh 99.0.
`Cn1ncc(C(=O)Nc2ccc(Cl)cc2)c1C(F)(F)F` gave Apaf-1 inh 15.4, MEKK2mut PB1 HTS -32.0, MEKK3 PB1 HTS 74.0*[inhibitor], UBC13 polyUb -5.9, MEKK2 WT-MEK5 76.0, MEKK2wt confirm 104.0, MEKK2mut confirm 6.0 and MEKK3-MEK5 inh 107.0.
Screening CSc1ncc(Cl)c(C(=O)Nc2cccc3ccccc23)n1 returned Apaf-1 inh -4.3, MEKK2mut PB1 HTS 0.0, MEKK3 PB1 HTS 128.0*, UBC13 polyUb -8.2, MEKK2 WT-MEK5 102.0, MEKK2wt confirm 101.0, MEKK2mut confirm -2.0 and MEKK3-MEK5 inh 99.0.
`COc1ccccc1C(=O)Nc1ccc(S(=O)(=O)N2CCOCC2)cc1` gave Apaf-1 inh 5.8, MEKK2mut PB1 HTS 24.0*, MEKK3 PB1 HTS 107.0, UBC13 polyUb 6.4, MEKK2 WT-MEK5 103.0, MEKK2wt confirm 97.0, MEKK2mut confirm 1.0 and MEKK3-MEK5 inh 105.0.
For COc1ccc(-c2csc(Nc3ccc(C)cn3)n2)cc1OC the results were Apaf-1 inh -9.7, MEKK2mut PB1 HTS 8.0, MEKK3 PB1 HTS 143.0*, UBC13 polyUb 11.6, MEKK2 WT-MEK5 142.0, MEKK2wt confirm 111.0, MEKK2mut confirm 1.0 and MEKK3-MEK5 inh 101.0.
`Cc1nc(N=C(N)N)nc2ccccc12` gave Apaf-1 inh -5.3, MEKK2mut PB1 HTS -11.0, MEKK3 PB1 HTS 75.0*[inhibitor], UBC13 polyUb -9.5, MEKK2 WT-MEK5 77.0, MEKK2wt confirm 107.0, MEKK2mut confirm 19.0 and MEKK3-MEK5 inh 101.0.
`CCOc1cc2c(C#N)c(N(CC)CC)nc(N)c2c(N)n1` gave Apaf-1 inh 28.8, MEKK2mut PB1 HTS 1.0, MEKK3 PB1 HTS 100.0, UBC13 polyUb -14.7 and MEKK2 WT-MEK5 101.0.
CCOC(=O)C(C)Sc1cc(CS(=O)(=O)c2ccccc2)nc(-c2ccccc2)n1 (stereo not given) was read as Apaf-1 inh 25.5, MEKK2mut PB1 HTS -5.0, MEKK3 PB1 HTS 95.0, UBC13 polyUb 2.5 and MEKK2 WT-MEK5 91.0.
